Data reported in ChEMBL document CHEMBL1138284, “Malaria causal prophylactic activity of imidazolidinedione derivatives” (J Med Chem, 2007).
The source made the active and inactive calls. No cut-off for these calls is given here.

Experiments:
Plasmodium yoelii [1] = assay: Protection against Plasmodium yoelii sporozoite infected mice (Mus musculus) as minimal active perorally daily dose over 3 days; format: functional
In short: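 Mice were challenged with P. yoelii sporozoites and dosed orally once daily for 3 consecutive days (days −1, 0, +1), starting the day before challenge. Protection was scored at day 6 as protected mice out of 5 per dose. The minimum active dose was taken from the dose series.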

Plasmodium yoelii [2] = assay: Protection against Plasmodium yoelii sporozoite infected mice (Mus musculus) as minimal active peroral dose; format: functional
In short: (§1)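 Mice challenged with Plasmodium yoelii sporozoites received a single oral dose of the test compound. Protection was scored at day 6 as the number of parasite-free mice out of 5 per dose group. The minimum active dose was taken as the lowest dose giving activity.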

Plasmodium berghei = assay: Antimalarial activity against Plasmodium berghei infected mice (Mus musculus); format: functional, organism-based
Plasmodium falciparum [3] = assay: Antimalarial activity against pyrimethamine-sensitive Plasmodium falciparum D6; format: functional, organism-based
Plasmodium falciparum [4] = assay: Antimalarial activity against pyrimethamine-resistant Plasmodium falciparum W2; format: functional, organism-based
[5] = Metabolic stability assessed as half life in human liver microsomes
[6] = Metabolic stability assessed as half life in mouse liver microsomes
Plasmodium yoelii [7] = assay: Protection against Plasmodium yoelii sporozoite infected mice (Mus musculus) at 160 mg/kg peroral dose; format: functional, organism-based; set-up: dose 160 mg/kg; in short: as §1
Plasmodium cynomolgi = assay: Prophylactic parasite potency against Plasmodium cynomolgi sporozoite challenged rhesus monkey at 30 mg/kg/day Intramuscular dose for 3 days; format: functional
In short: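 Rhesus monkeys were inoculated with P. cynomolgi sporozoites and given 30 mg/kg IM once daily for 3 days, starting the day before inoculation; two monkeys per group, with untreated controls. Blood smears were taken daily from day 6 for 21 days, then 3×/week for 4 weeks, then 2×/week to 100 days after the last dose. Patency was the first smear-positive day.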

[8] = Half life in iv dosed rat plasma; format: ADME, organism-based
Plasmodium yoelii [9] = assay: Protection against Plasmodium yoelii sporozoite infected mice (Mus musculus) at 480 mg/kg peroral dose; format: functional, organism-based; set-up: dose 480 mg/kg
Plasmodium yoelii [10] = assay: Protection against Plasmodium yoelii sporozoite infected mice (Mus musculus) at 120 mg/kg peroral dose; format: functional, organism-based; set-up: dose 120 mg/kg
Plasmodium yoelii [11] = assay: Protection against Plasmodium yoelii sporozoite infected mice (Mus musculus) at 40 mg/kg peroral dose; format: functional, organism-based; set-up: dose 40 mg/kg; in short: as §1
Plasmodium yoelii [12] = assay: Protection against Plasmodium yoelii sporozoite infection in mice (Mus musculus) at 10 mg/kg peroral dose; format: functional, organism-based; set-up: dose 10 mg/kg; in short: as §1

Compound	half-life ([5]; liver microsomes)	half-life ([6]; liver microsomes)	Activity (Plasmodium yoelii [1])	Activity (Plasmodium yoelii [2])	Activity (Plasmodium berghei)	Activity (Plasmodium falciparum [3])	Activity (Plasmodium falciparum [4])	Activity (Plasmodium yoelii [7])	Activity (Plasmodium cynomolgi)	also measured
CC(C)C(=O)N/C(=N/C1=NC(=O)C(=O)N1C(C)C)Nc1ccc(Cl)c(Cl)c1			<30 mg/kg	>160 mg/kg						
CC(C)Nc1nc(Nc2ccc(Cl)c(Cl)c2)nc(C(C)C)n1					inactive	inactive	inactive			
CCC(CC)c1nc(Nc2ccc(Cl)c(Cl)c2)nc(NC(C)C)n1	> 60 min	> 60 min			inactive	inactive	inactive			
CC(C)N1C(=O)C(=O)N=C1/N=C(/NC(=O)C(C)(C)C)Nc1ccc(Cl)c(Cl)c1			>480 mg/kg	>160 mg/kg					40 days	Activity (Plasmodium yoelii [9]): inactive; Activity (Plasmodium yoelii [10]): inactive; half-life ([5]; microsomes): > 60 min; half-life ([6]; microsomes): > 60 min
CCCc1nc(Nc2ccc(Cl)c(Cl)c2)nc(NC(C)C)n1					inactive	inactive	inactive			
CC(C)N1C(=O)C(=O)N=C1N/C(=N\C(=O)OC(C)(C)C)Nc1ccc(Cl)c(Cl)c1									68 days	

Further lines, with some results ahead:

half-life ([5]; liver microsomes)	half-life ([6]; liver microsomes)	Compound	Activity (Plasmodium yoelii [1])	Activity (Plasmodium yoelii [2])	Activity (Plasmodium berghei)	Activity (Plasmodium falciparum [3])	Activity (Plasmodium falciparum [4])	Activity (Plasmodium yoelii [7])	Activity (Plasmodium cynomolgi)	also measured
< 10 min	< 10 min	CCC(CC)C(=O)N/C(=N\C1=NC(=O)C(=O)N1c1ccc(Cl)c(Cl)c1)NC(C)C		<10 mg/kg				Active	15 days	half-life [8]: < 10 min
< 10 min	< 10 min	CC(C)N/C(=N/C1=NC(=O)C(=O)N1c1ccc(Cl)c(Cl)c1)NC(=O)C(C)C		<10 mg/kg				Active		Activity (Plasmodium yoelii [11]): Active
< 10 min	< 10 min	CCCC(=O)N/C(=N\C1=NC(=O)C(=O)N1c1ccc(Cl)c(Cl)c1)NC(C)C		<10 mg/kg				Active		Activity (Plasmodium yoelii [11]): Active; Activity (Plasmodium yoelii [12]): Active
> 60 min	> 60 min	CCC(CC)C(=O)N/C(=N/C1=NC(=O)C(=O)N1C(C)C)Nc1ccc(Cl)c(Cl)c1	7.5 mg/kg	>160 mg/kg					17 days	
